Experiments:
Staphylococcus aureus [1] = assay: Antimicrobial activity against wild type community-acquired methicillin-resistant Staphylococcus aureus MW2 ex serotype USA400 by microdilution method; format: functional
Procedure, shortened: (§1)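 Broth microdilution MIC per CLSI guidelines, inoculum 5 x 10^5 CFU/ml, confirmed by plating serial dilutions. Run in triplicate; three independent clones per mutant. Reported as the median of at least three independent experiments.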

Staphylococcus aureus [2] = assay: Antimicrobial activity against hospital-acquired pbp4-deficient Staphylococcus aureus COL serotype USA500 by microdilution method; format: functional
Procedure, shortened: (§2)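 Broth microdilution MIC per CLSI guidelines, inoculum 5 x 10^5 CFU/ml, confirmed by plating serial dilutions. Run in triplicate; three independent clones per mutant. Reported as the median of at least three independent experiments. MBC: clear wells plated onto drug-free tryptic soy agar, 37°C, 24 and 48 h. pEPSA5-carrying strains tested with and without xylose, no chloramphenicol.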

Staphylococcus aureus [3] = assay: Antimicrobial activity against community-acquired pbp4-deficient Staphylococcus aureus USA300 by microdilution method; format: functional; procedure, shortened: as §2
Staphylococcus aureus [4] = assay: Antimicrobial activity against hospital-acquired pbp3-deficient Staphylococcus aureus COL serotype USA500 by microdilution method; format: functional; procedure, shortened: as §2
[5] = Antimicrobial activity against wild type hospital-acquired methicillin-resistant Staphylococcus aureus N315 serotype USA100 by microdilution method; format: functional, Staphylococcus aureus subsp. aureus N315; procedure, shortened: as §2
Staphylococcus aureus [6] = assay: Antimicrobial activity against community-acquired pbp3-deficient Staphylococcus aureus MW2 ex serotype USA400 by microdilution method; format: functional; procedure, shortened: as §1
Staphylococcus aureus [7] = assay: Antimicrobial activity against community-acquired pbp4-deficient Staphylococcus aureus USA300 by microdilution method relative to wild type; format: functional
Procedure, shortened: (§3)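 Broth microdilution MIC per CLSI, inoculum 5 x 10^5 CFU/ml, inoculum confirmed by plating serial dilutions. Three independent clones tested per mutant, each in triplicate. Reported value is the median of at least three independent experiments. MBC obtained by plating clear wells onto drug-free tryptic soy agar, incubated 37°C for 24 and 48 h.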

Staphylococcus aureus [8] = assay: Antimicrobial activity against hospital-acquired pbp3/4-deficient Staphylococcus aureus COL serotype USA500 by microdilution method; format: functional; procedure, shortened: as §2
[9] = Antimicrobial activity against wild type hospital-acquired methicillin-resistant vancomycin-intermediate Staphylococcus aureus Mu50 serotype USA100 by microdilution method; format: functional, Staphylococcus aureus subsp. aureus Mu50; procedure, shortened: as §2
Staphylococcus aureus [10] = assay: Antimicrobial activity against wild type community-acquired methicillin-resistant Staphylococcus aureus USA300 by microdilution method; format: functional; procedure, shortened: as §2
Staphylococcus aureus [11] = assay: Antimicrobial activity against wild type hospital-acquired methicillin-resistant Staphylococcus aureus COL serotype USA500 by microdilution method; format: functional; procedure, shortened: as §2
Staphylococcus aureus [12] = assay: Antimicrobial activity against community-acquired pbp3-deficient Staphylococcus aureus MW2 serotype USA400 by microdilution method; format: functional; procedure, shortened: as §2
Staphylococcus aureus [13] = assay: Antimicrobial activity against community-acquired pbp4::pbp4-deficient Staphylococcus aureus MW2 serotype USA400 by microdilution method; format: functional; procedure, shortened: as §2
Staphylococcus aureus [14] = assay: Antimicrobial activity against community-acquired pbp4-deficient Staphylococcus aureus MW2 serotype USA400 by microdilution method; format: functional; procedure, shortened: as §2
[15] = Antimicrobial activity against hospital-acquired pbp4-deficient Staphylococcus aureus Mu50 serotype USA100 by microdilution method; format: functional, Staphylococcus aureus subsp. aureus Mu50; procedure, shortened: as §2
[16] = Antimicrobial activity against hospital-acquired pbp4-deficient Staphylococcus aureus N315 serotype USA100 by microdilution method; format: functional, Staphylococcus aureus subsp. aureus N315; procedure, shortened: as §1
Staphylococcus aureus [17] = assay: Antimicrobial activity against community-acquired pbp3/4-deficient Staphylococcus aureus MW2 serotype USA400 by microdilution method; format: functional; procedure, shortened: as §2
Staphylococcus aureus [18] = assay: Antimicrobial activity against wild type community-acquired methicillin-resistant Staphylococcus aureus MW2 serotype USA400 by microdilution method; format: functional; procedure, shortened: as §2
Staphylococcus aureus [19] = assay: Antimicrobial activity against community-acquired pbp4-deficient Staphylococcus aureus MW2 serotype USA400 by microdilution method relative to wild type; format: functional; procedure, shortened: as §3
Staphylococcus aureus [20] = assay: Antimicrobial activity against community-acquired pbp3/4-deficient Staphylococcus aureus MW2 ex serotype USA400 by microdilution method; format: functional; procedure, shortened: as §2
Staphylococcus aureus [21] = assay: Antimicrobial activity against community-acquired pbp4-deficient Staphylococcus aureus MW2 ex serotype USA400 by microdilution method; format: functional; procedure, shortened: as §2
Staphylococcus aureus [22] = assay: Antimicrobial activity against community-acquired pbp4::pbp4-deficient Staphylococcus aureus USA300 by microdilution method; format: functional; procedure, shortened: as §2
Staphylococcus aureus [23] = assay: Antimicrobial activity against wild type community-acquired methicillin-resistant Staphylococcus aureus MW2 (USA400) after 48 hrs by microdilution method; format: functional
Staphylococcus aureus [24] = assay: Antimicrobial activity against wild type community-acquired methicillin-resistant Staphylococcus aureus USA300 after 48 hrs by microdilution method; format: functional; conditions: USA300, 48 h
Staphylococcus aureus [25] = assay: Antimicrobial activity against wild type hospital-acquired methicillin-resistant Staphylococcus aureus 252 after 48 hrs by microdilution method; format: functional; conditions: Staphylococcus aureus, 252, 48 h
Staphylococcus aureus [26] = assay: Antimicrobial activity against wild type hospital-acquired methicillin-resistant Staphylococcus aureus COL after 48 hrs by microdilution method; format: functional
Staphylococcus aureus [27] = assay: Antimicrobial activity against wild type hospital-acquired methicillin-resistant vancomycin-intermediate Staphylococcus aureus Mu50 after 48 hrs by microdilution method; format: functional; conditions: Mu50, 48 h

CCOc1ccc2ccccc2c1C(=O)N[C@@H]1C(=O)N2[C@@H]1SC(C)(C)[C@@H]2C(=O)O [NAFCILLIN]
256 µg/mL: MIC [9] | MIC [15]
16: fold change (FC) (Staphylococcus aureus [7]) | fold change (FC) (Staphylococcus aureus [19])
64 µg/mL: MIC (Staphylococcus aureus [2]) | MIC (Staphylococcus aureus [4]) | MIC [5] | MIC (Staphylococcus aureus [8]) | MIC (Staphylococcus aureus [11]) | MIC [16]
1 µg/mL: MIC (Staphylococcus aureus [3]) | MIC (Staphylococcus aureus [14]) | MIC (Staphylococcus aureus [17]) | MIC (Staphylococcus aureus [20]) | MIC (Staphylococcus aureus [21])
16 µg/mL: MIC (Staphylococcus aureus [1]) | MIC (Staphylococcus aureus [6]) | MIC (Staphylococcus aureus [10]) | MIC (Staphylococcus aureus [12]) | MIC (Staphylococcus aureus [13]) | MIC (Staphylococcus aureus [18]) | MIC (Staphylococcus aureus [22])

Cc1onc(-c2ccccc2)c1C(=O)N[C@@H]1C(=O)N2[C@@H]1SC(C)(C)[C@@H]2C(=O)O [OXACILLIN]
16: fold change (FC) (Staphylococcus aureus [7])
1 µg/mL: MIC (Staphylococcus aureus [20])
4 µg/mL: MIC (Staphylococcus aureus [3]) | MIC (Staphylococcus aureus [14]) | MIC (Staphylococcus aureus [17])
64 µg/mL: MIC (Staphylococcus aureus [10]) | MIC (Staphylococcus aureus [11]) | MIC (Staphylococcus aureus [12]) | MIC (Staphylococcus aureus [13]) | MIC (Staphylococcus aureus [22])
2 µg/mL: MIC (Staphylococcus aureus [21])
> 256 µg/mL: MBC (Staphylococcus aureus [25]) | MBC (Staphylococcus aureus [26]) | MBC (Staphylococcus aureus [27])
256 µg/mL: MBC (Staphylococcus aureus [23]) | MIC (Staphylococcus aureus [2]) | MIC (Staphylococcus aureus [4]) | MBC (Staphylococcus aureus [24]) | MIC [5] | MIC (Staphylococcus aureus [8]) | MIC [9] | MIC [15]

CO[C@@]1(NC(=O)Cc2cccs2)C(=O)N2C(C(=O)O)=C(COC(N)=O)CS[C@@H]21 [CEFOXITIN]
> 256 µg/mL: MBC (Staphylococcus aureus [23]) | MBC (Staphylococcus aureus [24]) | MBC (Staphylococcus aureus [25]) | MBC (Staphylococcus aureus [26]) | MBC (Staphylococcus aureus [27])
64 µg/mL: MIC (Staphylococcus aureus [3]) | MIC [5] | MIC (Staphylococcus aureus [10]) | MIC (Staphylococcus aureus [12]) | MIC (Staphylococcus aureus [13]) | MIC (Staphylococcus aureus [14]) | MIC [16] | MIC (Staphylococcus aureus [17]) | MIC (Staphylococcus aureus [18]) | MIC (Staphylococcus aureus [22])
128 µg/mL: MIC (Staphylococcus aureus [2]) | MIC (Staphylococcus aureus [4]) | MIC (Staphylococcus aureus [8]) | MIC (Staphylococcus aureus [11])
32 µg/mL: MIC (Staphylococcus aureus [6]) | MIC (Staphylococcus aureus [20])
256 µg/mL: MIC [9] | MIC [15]
16 µg/mL: MIC (Staphylococcus aureus [1]) | MIC (Staphylococcus aureus [21])
